Paper PMC9826232 (Chemmedchem, 2022)

Assays:
A549 (G12S) = assay: CellTiter-Glo cell viability assay, A549; format: cell-based; details: Homo sapiens, A549, 72 h, read-out: Cellular activity IC50, A549 (G12S)
Procedure, shortened: (§1)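 Cells seeded, then held 24 h at 37 °C/5 % CO2 before test compound in DMSO was added at various concentrations. Plates were incubated a further 72 h at 37 °C, 5 % CO2, humidified. Controls were DMSO vehicle and 10 μM staurosporine. CellTiter-Glo reagent was added at equal volume to the medium, then 2 min shaking and 10 min at room temperature before luminescence (ATP) reading. IC50 from dose-response fit; plates accepted only if Z' ≥0.5, from 16 control values each.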

H358 (G12 C) = assay: CellTiter-Glo cell viability assay, H358; format: cell-based; details: Homo sapiens, NCI-H358, 72 h, read-out: Cellular activity IC50, H358 (G12 C)
Procedure, shortened: as §1

K‐Ras(G12D) = K‐Ras(G12D) (Homo sapiens, UniProt P01116, G12D); assay: Nucleotide exchange assay; format: biochemical
K‐Ras(G12D), sequence (P01116 1-188 isoform P01116-2 G12D): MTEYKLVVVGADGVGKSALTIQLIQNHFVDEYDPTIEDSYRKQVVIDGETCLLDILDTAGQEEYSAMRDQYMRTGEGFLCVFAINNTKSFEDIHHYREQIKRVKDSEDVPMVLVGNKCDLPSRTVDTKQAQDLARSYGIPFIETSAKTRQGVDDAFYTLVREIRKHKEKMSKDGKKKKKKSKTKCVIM
Procedure, shortened: (§2)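 SOS1 (final 30.2 nM for G12D, 4.6 nM for wild type) and GTP (1 μM final) follow. Incubated overnight at room temperature, then GDP detection reagent for 1 h. Luminescence read; IC50 from sigmoidal curves.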

SNU‐1 (G12D) = assay: CellTiter-Glo cell viability assay, SNU-1; format: cell-based; details: Homo sapiens, SNU1, 72 h, read-out: Cellular activity IC50, SNU‐1 (G12D)
Procedure, shortened: as §1

K‐Ras wild type protein = K‐Ras wild type protein (Homo sapiens, UniProt P01116); assay: Nucleotide exchange assay; format: biochemical
K‐Ras wild type protein, sequence (P01116 1-188 isoform P01116-2): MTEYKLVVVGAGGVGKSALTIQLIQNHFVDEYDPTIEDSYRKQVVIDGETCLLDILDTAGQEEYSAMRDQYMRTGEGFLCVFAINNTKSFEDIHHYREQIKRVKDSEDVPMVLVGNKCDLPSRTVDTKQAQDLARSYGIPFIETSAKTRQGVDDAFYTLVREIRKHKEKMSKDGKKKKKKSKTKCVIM
Procedure, shortened: as §2

[1] = cited from earlier work
NCI‐H441 (G12 V) = assay: CellTiter-Glo cell viability assay, NCI-H441; format: cell-based; details: Homo sapiens, NCI-H441, 72 h, read-out: Cellular activity IC50, NCI‐H441 (G12 V)
Procedure, shortened: as §1

HCT15 (G13D) = assay: CellTiter-Glo cell viability assay, HCT15; format: cell-based; details: Homo sapiens, HCT-15, 72 h, read-out: Cellular activity IC50, HCT15 (G13D)
Procedure, shortened: as §1

[2] = Control assay for nucleotide exchange assay; details: 3 mM compound; percent of control

IC50 (A549 (G12S)): 16.1 ± 1.5 µM | IC50 (H358 (G12 C)): 20.9 ± 0.8 µM | IC50 (K‐Ras(G12D)): 236 ± 46 µM | IC50 (SNU‐1 (G12D)): 16.7 ± 1.2 µM | IC50 (K‐Ras wild type protein): 306 ± 49 µM | IC50 (HCT15 (G13D)): 18.9 ± 0.6 µM
SMILES: O=[N+]([O-])c1ccc(NN=C(c2ccc(O)cc2)c2ccc(O)cc2)c([N+](=O)[O-])c1 [7 a, 4,4′‐((2‐(2,4‐Dinitrophenyl)hydrazinylidene)methylene)diphenol]
tolerability [1]: well tolerated | IC50 (NCI‐H441 (G12 V)): 22.8 ± 4.2 µM | WT %CRTL (3 mM) [2]: 26%
